The source made the active and inactive calls.
Columns and labels:
[1] = tested on: A-375; experiment: Antiproliferative activity against human A375 cells after 72 hrs by Celltiter-Glo assay; format: functional; details: A-375, 72 h
Procedure, shortened: (§1)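 Cells seeded at 3000/well in 96-well plates, exposed to serially diluted compound for 72 h at 37 °C, 5% CO2. Viability read by CellTiter-Glo luminescence and normalized to DMSO control. GI50 derived from curve fit, mean of three independent measurements. Culture media: DMEM/10% FBS for adherent lines; IMDM for MV4-11 and MEC-1/2; RPMI 1640 for suspension lines and CHL.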

[2] = Antiproliferative activity against CHO cells after 72 hrs by Celltiter-Glo assay; format: cell-based, Cricetulus griseus; details: chinese hamster; procedure, shortened: as §1
[3] = target: Cyclin-dependent kinase 9 (Homo sapiens, UniProt P50750); experiment: Inhibition of CDK9 in human MEC1 cells assessed as decrease in phosphorylation at Thr 186 residues up to 3 uM after 2 hrs by immunoblotting analysis; format: cell-based
Sequence of Cyclin-dependent kinase 9 (P50750 whole entry): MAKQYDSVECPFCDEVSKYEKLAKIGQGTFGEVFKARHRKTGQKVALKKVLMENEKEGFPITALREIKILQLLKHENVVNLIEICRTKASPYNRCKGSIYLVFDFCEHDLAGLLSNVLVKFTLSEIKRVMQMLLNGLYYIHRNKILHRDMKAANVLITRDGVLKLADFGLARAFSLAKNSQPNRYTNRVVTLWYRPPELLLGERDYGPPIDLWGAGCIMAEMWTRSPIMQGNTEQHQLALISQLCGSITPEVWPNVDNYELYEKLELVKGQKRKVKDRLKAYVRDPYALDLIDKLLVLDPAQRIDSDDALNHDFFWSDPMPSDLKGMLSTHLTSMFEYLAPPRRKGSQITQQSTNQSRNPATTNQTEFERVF

[4] = Half life in beagle dog at 10 mg/kg, po by LC-MS/MS analysis; format: ADME, organism-based, Canis lupus familiaris; details: in vivo
[5] = Tmax in beagle dog at 2 mg/kg, iv by LC-MS/MS analysis; format: ADME, organism-based, Canis lupus familiaris; details: in vivo
[6] = target: Activin receptor type-1B (Homo sapiens) (UniProt P36896); experiment: Binding affinity to wild-type human ACVR1B (S187 to I505 residues) expressed in bacterial expression system assessed as remaining unbound target protein level at 1000 nM by Kinomescan method relative to control
Procedure, shortened: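 Single-point competition binding screen across a panel of 468 kinases and mutants, with the inhibitor at 1 μM. Binding is read out as percent of a DMSO control, and targets below 1 percent control were classed as strong binders.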

[7] = target: CDK4/Cyclin D3 (Homo sapiens) (UniProt P11802+P30281); experiment: Binding affinity to wild-type human full length CDK4/cyclinD3 (M1 to E303 residues) expressed in mammalian expression system assessed as remaining unbound target protein level at 1000 nM by Kinomescan method relative to control
Procedure, shortened: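 KINOMEscan competitive binding profile at 1 μM inhibitor. Remaining target binding reported as percent of DMSO control.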

[8] = target: Epidermal growth factor receptor (Homo sapiens) (UniProt P00533); experiment: Binding affinity to human partial length EGFR L747-T751del/Sins mutant expressed in bacterial expression system assessed as remaining unbound target protein level at 1000 nM by Kinomescan method relative to control
Procedure, shortened: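 KINOMEscan competition-binding profiling across the panel of 468 kinases and mutants, with inhibitor tested at 1 μM. Binding is expressed as percent of control, with DMSO as the reference control.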

[9] = target: Ephrin type-A receptor 8 (Homo sapiens) (UniProt P29322); experiment: Binding affinity to wild-type human partial length EPHA8 (Q608 to C920 residues) expressed in bacterial expression system assessed as remaining unbound target protein level at 1000 nM by Kinomescan method relative to control
Sequence of Ephrin type-A receptor 8 (Homo sapiens) (P29322 whole entry, the tested form may be a part): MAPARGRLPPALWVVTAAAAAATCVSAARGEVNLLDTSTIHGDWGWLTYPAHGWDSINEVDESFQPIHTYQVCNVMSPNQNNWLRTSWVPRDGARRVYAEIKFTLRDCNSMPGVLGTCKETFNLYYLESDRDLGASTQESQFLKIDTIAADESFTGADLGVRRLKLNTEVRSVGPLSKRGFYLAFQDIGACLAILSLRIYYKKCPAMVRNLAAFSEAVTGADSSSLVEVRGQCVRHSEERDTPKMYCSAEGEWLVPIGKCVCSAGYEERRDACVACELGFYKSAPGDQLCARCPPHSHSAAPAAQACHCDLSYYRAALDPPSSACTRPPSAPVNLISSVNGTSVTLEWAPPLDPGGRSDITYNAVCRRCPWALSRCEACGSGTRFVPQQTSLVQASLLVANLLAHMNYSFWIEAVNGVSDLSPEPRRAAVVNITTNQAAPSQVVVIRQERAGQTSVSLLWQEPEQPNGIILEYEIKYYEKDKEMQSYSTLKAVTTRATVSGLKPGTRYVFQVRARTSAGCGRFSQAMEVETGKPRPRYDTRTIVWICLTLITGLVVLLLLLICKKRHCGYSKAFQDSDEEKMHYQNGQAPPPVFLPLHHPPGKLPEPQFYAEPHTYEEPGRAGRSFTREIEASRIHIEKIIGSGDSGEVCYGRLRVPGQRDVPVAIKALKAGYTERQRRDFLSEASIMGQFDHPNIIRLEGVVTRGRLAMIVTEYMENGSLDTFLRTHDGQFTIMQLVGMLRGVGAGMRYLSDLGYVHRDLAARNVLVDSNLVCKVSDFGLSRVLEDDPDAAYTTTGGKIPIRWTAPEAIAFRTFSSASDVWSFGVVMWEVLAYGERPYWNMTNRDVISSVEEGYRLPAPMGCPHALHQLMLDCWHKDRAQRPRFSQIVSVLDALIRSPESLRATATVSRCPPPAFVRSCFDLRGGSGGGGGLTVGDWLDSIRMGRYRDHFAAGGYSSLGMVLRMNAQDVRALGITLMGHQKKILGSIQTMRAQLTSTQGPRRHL

[10] = target: G protein-coupled receptor kinase 3 (Homo sapiens) (UniProt P35626); experiment: Binding affinity to wild-type human full length GRK3 (M1 to L688 residues) expressed in mammalian expression system assessed as remaining unbound target protein level at 1000 nM by Kinomescan method relative to control
Procedure, shortened: (§2)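 KINOMEscan competition binding profile across a panel of 468 kinases and mutants, with the inhibitor tested at a single concentration of 1 μM. Binding is reported as percent of control, meaning signal relative to a DMSO control.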

[11] = target: Tyrosine-protein kinase JAK2 (Homo sapiens) (UniProt O60674); experiment: Binding affinity to wild-type human partial length JAK2 JH1 catalytic domain (A829 to G1132 residues) expressed in mammalian expression system assessed as remaining unbound target protein level at 1000 nM by Kinomescan method relative to control
[12] = target: Serine/threonine-protein kinase PAK 5 (Homo sapiens) (UniProt Q9P286); experiment: Binding affinity to wild-type human partial length PAK7 (Y400 to H719 residues) expressed in bacterial expression system assessed as remaining unbound target protein level at 1000 nM by Kinomescan method relative to control
[13] = target: Platelet-derived growth factor receptor beta (Homo sapiens) (UniProt P09619); experiment: Binding affinity to wild-type human partial length PDGFRB (V582 to Y1009 residues) expressed in bacterial expression system assessed as remaining unbound target protein level at 1000 nM by Kinomescan method relative to control
Procedure, shortened: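 KINOMEscan binding panel of 468 kinases/mutants. Inhibitor was tested at a single concentration of 1 μM. Binding is reported as percent of control, defined relative to a DMSO control.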

[14] = target: Serine/threonine-protein kinase D1 (Homo sapiens) (UniProt Q15139); experiment: Binding affinity to wild-type human partial length PRKD1 (G551 to E870 residues) expressed in bacterial expression system assessed as remaining unbound target protein level at 1000 nM by Kinomescan method relative to control
Sequence of Serine/threonine-protein kinase D1 (Homo sapiens) (Q15139 whole entry, the tested form may be a part): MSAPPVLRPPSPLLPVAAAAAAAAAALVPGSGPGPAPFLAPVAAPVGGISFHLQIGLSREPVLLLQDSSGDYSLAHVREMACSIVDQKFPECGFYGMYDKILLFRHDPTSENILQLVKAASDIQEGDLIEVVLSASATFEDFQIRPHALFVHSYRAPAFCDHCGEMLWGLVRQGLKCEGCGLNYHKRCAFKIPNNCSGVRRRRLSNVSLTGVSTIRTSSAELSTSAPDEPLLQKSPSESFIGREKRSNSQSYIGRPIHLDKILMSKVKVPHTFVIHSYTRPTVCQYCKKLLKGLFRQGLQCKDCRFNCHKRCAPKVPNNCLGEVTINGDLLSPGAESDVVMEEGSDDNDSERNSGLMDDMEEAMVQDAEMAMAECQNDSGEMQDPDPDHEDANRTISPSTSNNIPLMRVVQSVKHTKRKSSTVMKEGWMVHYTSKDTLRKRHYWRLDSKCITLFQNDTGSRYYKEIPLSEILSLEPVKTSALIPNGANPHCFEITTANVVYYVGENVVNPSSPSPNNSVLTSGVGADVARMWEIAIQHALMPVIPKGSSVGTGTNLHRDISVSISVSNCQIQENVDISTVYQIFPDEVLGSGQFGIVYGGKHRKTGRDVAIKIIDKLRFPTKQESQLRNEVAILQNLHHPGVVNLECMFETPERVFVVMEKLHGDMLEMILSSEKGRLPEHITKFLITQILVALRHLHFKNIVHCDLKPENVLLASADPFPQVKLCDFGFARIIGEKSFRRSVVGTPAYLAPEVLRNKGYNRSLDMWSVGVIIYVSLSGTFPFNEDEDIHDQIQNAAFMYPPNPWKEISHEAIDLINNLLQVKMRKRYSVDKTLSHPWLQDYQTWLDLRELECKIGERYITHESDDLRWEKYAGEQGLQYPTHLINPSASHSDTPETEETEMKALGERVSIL

[15] = target: Serine/threonine-protein kinase Sgk3 (Homo sapiens) (UniProt Q96BR1); experiment: Binding affinity to wild-type human partial length SGK3 (M119 to L496 residues) expressed in mammalian expression system assessed as remaining unbound target protein level at 1000 nM by Kinomescan method relative to control
[16] = target: Serine/threonine-protein kinase SIK2 (Homo sapiens) (UniProt Q9H0K1); experiment: Binding affinity to wild-type human full length SIK2 (M1 to N926 residues) expressed in bacterial expression system assessed as remaining unbound target protein level at 1000 nM by Kinomescan method relative to control
Sequence of Serine/threonine-protein kinase SIK2 (Homo sapiens) (Q9H0K1 whole entry, looked up, the tested form may be a part): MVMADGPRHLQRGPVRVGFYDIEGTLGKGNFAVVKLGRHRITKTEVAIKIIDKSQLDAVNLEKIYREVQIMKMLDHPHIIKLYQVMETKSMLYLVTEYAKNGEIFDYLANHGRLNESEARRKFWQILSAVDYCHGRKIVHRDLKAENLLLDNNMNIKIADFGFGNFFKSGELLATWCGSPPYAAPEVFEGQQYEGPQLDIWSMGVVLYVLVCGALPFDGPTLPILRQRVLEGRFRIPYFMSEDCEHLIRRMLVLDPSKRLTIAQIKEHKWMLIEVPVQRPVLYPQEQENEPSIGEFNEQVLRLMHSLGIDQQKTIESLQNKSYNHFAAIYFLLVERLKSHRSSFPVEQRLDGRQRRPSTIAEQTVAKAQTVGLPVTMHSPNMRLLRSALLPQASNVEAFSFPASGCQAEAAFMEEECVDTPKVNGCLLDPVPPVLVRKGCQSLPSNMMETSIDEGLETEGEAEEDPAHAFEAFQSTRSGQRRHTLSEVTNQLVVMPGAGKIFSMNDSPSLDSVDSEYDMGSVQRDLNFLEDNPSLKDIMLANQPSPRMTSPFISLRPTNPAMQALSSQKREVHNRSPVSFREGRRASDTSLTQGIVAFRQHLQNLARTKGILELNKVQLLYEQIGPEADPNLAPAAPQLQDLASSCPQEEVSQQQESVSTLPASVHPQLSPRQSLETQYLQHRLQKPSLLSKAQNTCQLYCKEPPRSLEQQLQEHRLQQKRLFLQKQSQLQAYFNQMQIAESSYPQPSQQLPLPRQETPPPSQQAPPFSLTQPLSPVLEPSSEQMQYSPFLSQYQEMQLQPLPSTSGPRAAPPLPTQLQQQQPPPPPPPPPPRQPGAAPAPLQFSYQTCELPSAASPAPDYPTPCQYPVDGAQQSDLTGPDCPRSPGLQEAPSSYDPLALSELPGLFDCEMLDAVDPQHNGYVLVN
Procedure, shortened: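 Profiled in a KINOMEscan binding panel with the inhibitor at a single concentration of 1 μM. Binding to each kinase was read out as percent of control, relative to a DMSO control. Strong binders were defined as those with a percent control value below 1.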

[17] = target: Serine/threonine-protein kinase TBK1 (Homo sapiens) (UniProt Q9UHD2); experiment: Binding affinity to wild-type human full length TBK1 (M1 to L729 residues) expressed in mammalian expression system assessed as remaining unbound target protein level at 1000 nM by Kinomescan method relative to control; procedure, shortened: as §2
[18] = target: High affinity nerve growth factor receptor (Homo sapiens) (UniProt P04629); experiment: Binding affinity to wild-type human partial length TRKA (G475 to G790 residues) expressed in mammalian expression system assessed as remaining unbound target protein level at 1000 nM by Kinomescan method relative to control
Sequence of High affinity nerve growth factor receptor (Homo sapiens) (P04629 33-796 limits assumed): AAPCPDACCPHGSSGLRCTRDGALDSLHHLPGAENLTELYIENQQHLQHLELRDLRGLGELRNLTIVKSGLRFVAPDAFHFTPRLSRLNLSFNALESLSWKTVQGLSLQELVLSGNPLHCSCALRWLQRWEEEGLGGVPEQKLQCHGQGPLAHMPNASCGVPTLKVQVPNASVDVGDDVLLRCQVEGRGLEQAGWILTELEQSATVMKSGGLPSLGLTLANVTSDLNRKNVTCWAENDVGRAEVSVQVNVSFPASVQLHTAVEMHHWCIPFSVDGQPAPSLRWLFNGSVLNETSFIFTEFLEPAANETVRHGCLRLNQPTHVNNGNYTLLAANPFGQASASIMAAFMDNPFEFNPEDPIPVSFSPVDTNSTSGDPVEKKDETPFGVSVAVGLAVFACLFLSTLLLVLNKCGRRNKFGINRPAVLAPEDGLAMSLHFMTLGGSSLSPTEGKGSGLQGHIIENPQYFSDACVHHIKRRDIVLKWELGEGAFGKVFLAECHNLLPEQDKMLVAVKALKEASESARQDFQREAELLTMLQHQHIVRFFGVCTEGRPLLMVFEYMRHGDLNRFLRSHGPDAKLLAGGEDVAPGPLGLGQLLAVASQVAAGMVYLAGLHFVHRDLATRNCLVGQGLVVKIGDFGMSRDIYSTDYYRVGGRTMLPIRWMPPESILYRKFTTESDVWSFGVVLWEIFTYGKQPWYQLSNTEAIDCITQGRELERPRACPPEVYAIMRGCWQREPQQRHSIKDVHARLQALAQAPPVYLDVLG

[19] = target: Phosphatidylinositol 3-kinase catalytic subunit type 3 (Homo sapiens) (UniProt Q8NEB9); experiment: Binding affinity to wild-type human partial length VPS34 (S282 to H879 residues) expressed in mammalian expression system assessed as remaining unbound target protein level at 1000 nM by Kinomescan method relative to control
[20] = target: CDK7/Cyclin H/MNAT1 (Homo sapiens, UniProt P50613); experiment: Inhibition of recombinant full length His-tagged human CDK7/cyclin H/MNAT1 expressed in baculovirus expression system
Sequence of CDK7/Cyclin H/MNAT1 (P51946 whole entry): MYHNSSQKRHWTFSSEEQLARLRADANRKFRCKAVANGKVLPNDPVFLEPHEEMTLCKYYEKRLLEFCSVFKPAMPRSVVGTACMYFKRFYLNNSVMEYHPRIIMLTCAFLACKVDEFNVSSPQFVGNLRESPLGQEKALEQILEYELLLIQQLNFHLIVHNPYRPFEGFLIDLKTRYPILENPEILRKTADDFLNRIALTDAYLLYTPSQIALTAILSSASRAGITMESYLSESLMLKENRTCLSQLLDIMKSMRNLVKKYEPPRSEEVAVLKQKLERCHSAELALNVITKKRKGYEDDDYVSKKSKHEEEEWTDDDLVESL
Sequence of CDK7/Cyclin H/MNAT1 (P50613 whole entry): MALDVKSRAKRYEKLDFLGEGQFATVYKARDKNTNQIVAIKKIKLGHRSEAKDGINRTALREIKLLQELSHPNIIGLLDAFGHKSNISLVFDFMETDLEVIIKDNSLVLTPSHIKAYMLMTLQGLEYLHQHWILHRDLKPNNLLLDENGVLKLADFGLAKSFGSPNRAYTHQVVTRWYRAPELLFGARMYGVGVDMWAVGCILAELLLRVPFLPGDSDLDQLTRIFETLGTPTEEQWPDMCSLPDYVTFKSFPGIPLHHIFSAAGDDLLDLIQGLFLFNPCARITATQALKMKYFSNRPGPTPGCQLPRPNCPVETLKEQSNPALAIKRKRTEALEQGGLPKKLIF
Sequence of CDK7/Cyclin H/MNAT1 (P51948 whole entry, further chain): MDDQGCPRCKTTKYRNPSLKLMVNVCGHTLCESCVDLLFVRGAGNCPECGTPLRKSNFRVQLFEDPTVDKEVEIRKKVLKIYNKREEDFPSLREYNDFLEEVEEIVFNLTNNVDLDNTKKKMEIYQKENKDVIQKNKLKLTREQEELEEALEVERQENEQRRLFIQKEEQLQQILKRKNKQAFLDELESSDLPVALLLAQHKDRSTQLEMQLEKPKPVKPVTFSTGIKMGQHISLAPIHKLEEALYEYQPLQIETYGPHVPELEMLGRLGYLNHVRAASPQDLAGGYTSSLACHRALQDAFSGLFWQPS

[21] = tested on: MV4-11; experiment: Cell cycle arrest in human MV4-11 cells increase in accumulation at G0/G1 phase at 0.01 to 0.03 uM after 24 hrs by propidium iodide/RNase staining based flow cytometric analysis

In the case of COCCN[C@H]1CC[C@H](Nc2cc(-c3csc(NCC4(C#N)CCOCC4)n3)c(Cl)cn2)CC1, the GI50 [1] is reported as 44 nM, the GI50 at 72 h [2] is reported as 1100 nM and the inhibition [3] is reported as “inactive”. The half-life [4] was 20.4 h, the Tmax [5] was 1.2 min and the Activity [6] was 92%. It also gave an Activity [7] of 72%, an Activity [8] of 90% and an Activity [9] of 92%. It also gave an Activity [10] of 42%, an Activity [11] of 85% and an Activity [12] of 98%. The Activity [13] was 91%, the Activity [14] was 48% and the Activity [15] was 100%. For the same compound, the Activity [16] was 100%, the Activity [17] was 86% and the Activity [18] was 71%. The Activity [19] was 95%, the IC50 [20] was 1720 nM and the Activity [21] was “Active”.

— ChEMBL document CHEMBL4261600 (Eur J Med Chem, 2018)
